One data set relates to Rattus norvegicus. Put plainly: Oral dose which produces a 30 mmHg drop of systolic blood pressure (calculated on regression line). It counts as functional. The conditions noted are these: Artery. Put shortly:
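Groups of three male conscious spontaneously hypertensive rats; compound suspended in aqueous 0.5% methocel and given by gavage at 2 mL/kg. Systolic pressure measured by indirect tail-cuff before and 2 and 4 h after dosing, following 20 min warming at 37 °C. The dose giving a 30 mmHg fall was read from the regression line of maximum fall against log dose.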

Data set [1] is described as follows: Partition coefficient (logD7.4). Particulars: octanol/water, pH 7.4.
The test system of data set [2] is Canis familiaris. Put plainly: Effect of compound (given intravenously) on systolic blood pressure in conscious renal hypertensive dogs at 0 h. It counts as functional, Canis lupus familiaris, Artery. Put shortly: (§1)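 Groups of four conscious mongrel renal hypertensive dogs; compound dissolved in distilled water and given intravenously at 0.5 mL/kg (1 mg/kg or 0.3 mg/kg in the time-course table). Systolic pressure and heart rate measured indirectly at the tail with a sensor and pressure cuff, at 0, 4, 6, 8, 10, 12 and 20 h. Values are mean ± SE of four animals.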

For data set [3], the system named is Canis familiaris. Put plainly: Effect of compound (given intravenously) on systolic blood pressure in conscious renal hypertensive dogs at 12 h. It counts as functional, Canis lupus familiaris, Artery. Put shortly: as §1
For data set [4], the system named is Canis familiaris. Put plainly: Effect of compound (given intravenously) on systolic blood pressure in conscious renal hypertensive dogs at 20 h. It counts as functional, Canis lupus familiaris, Artery. Put shortly: as §1
The test system of data set [5] is Canis familiaris. Put plainly: Effect of compound (given intravenously) on systolic blood pressure in conscious renal hypertensive dogs at 4 h. It counts as functional, Canis lupus familiaris, Artery. In short, it runs like this: as §1
Data set [6] deals with Canis familiaris. Put plainly: Effect of compound (given intravenously) on systolic blood pressure in conscious renal hypertensive dogs at 6 h. It counts as functional, Canis lupus familiaris, Artery. Put shortly:
as §1

The subject of data set [7] is Canis familiaris. Put plainly: Effect of compound (given intravenously) on systolic blood pressure in conscious renal hypertensive dogs at 8 h. It counts as functional, Canis lupus familiaris, Artery. In short, it runs like this: as §1
The test system of data set [8] is Canis familiaris. Put plainly: Effect of compound (given intravenously) on heart rate in conscious renal hypertensive dogs at 0 h. It counts as functional, Canis lupus familiaris. In short, it runs like this:
as §1

For data set [9], the system named is Canis familiaris. Put plainly: Effect of compound (given intravenously) on heart rate in conscious renal hypertensive dogs at 10 h. It counts as functional, Canis lupus familiaris. Put shortly:
as §1

In data set [10] the test system is Canis familiaris. Put plainly: Effect of compound (given intravenously) on heart rate in conscious renal hypertensive dogs at 12 h. It counts as functional, Canis lupus familiaris. Put shortly:
as §1

In data set [11] the test system is Canis familiaris. Put plainly: Effect of compound (given intravenously) on heart rate in conscious renal hypertensive dogs at 20 h. It counts as functional, Canis lupus familiaris. In short, it runs like this: as §1
Data set [12] concerns Canis familiaris. Put plainly: Effect of compound (given intravenously) on heart rate in conscious renal hypertensive dogs at 4 h. It counts as functional, Canis lupus familiaris. In short, it runs like this: as §1
Data set [13] relates to Canis familiaris. Put plainly: Effect of compound (given intravenously) on systolic blood pressure in conscious renal hypertensive dogs at 10 h. It counts as functional, Canis lupus familiaris, Artery. Put shortly:
as §1

Data set [14] deals with Canis familiaris. Put plainly: Effect of compound (given intravenously) on heart rate in conscious renal hypertensive dogs 6 h. It counts as functional, Canis lupus familiaris. In short, it runs like this: as §1
The test system of data set [15] is Canis familiaris. Put plainly: Effect of compound (given intravenously) on heart rate in conscious renal hypertensive dogs at 8 h. It counts as functional, Canis lupus familiaris. Put shortly:
as §1

The values that follow come from ChEMBL document CHEMBL1122703, “Antihypertensives. N-1H-Pyrrol-1-yl-3-pyridazinamines” (J Med Chem, 1984).

A word on the logD: it is the decadic logarithm of the distribution of all forms, ionised or not, between an organic phase and buffer at a given pH. A high value points to a more lipophilic compound.

Molecules are shown by their SMILES.

Turning to `Cc1ccc(C)n1Nc1ccc(N(CCO)CCO)nn1`, the ED30 in the data set on Rattus norvegicus is greater than 100 mg/kg.

`CCOCCN(CCOCC)c1ccc(Nn2c(C)ccc2C)nn1`: the ED30 in the data set on Rattus norvegicus was 2 mg/kg.

As to `Cc1ccc(C)n1Nc1ccc(N(CCO)CC(C)O)nn1` (stereo not drawn), the ED30 in the data set with Rattus norvegicus was greater than 100 mg/kg.

Turning to `Cc1ccc(C)n1Nc1nnc(N2CCOCC2)c2c1CCCC2`, in the data set on Rattus norvegicus, the ED30 was roughly 33 mg/kg.

As to `Cc1ccc(C)n1Nc1ccc(N2CCC(O)CC2)nn1`, in the data set on Rattus norvegicus, the ED30 is 12.6 mg/kg.

Regarding `Cc1ccc(C)n1Nc1ccc(N2CCCC2)nn1`, the ED30 with Rattus norvegicus is greater than 100 mg/kg.

For `CN(c1ccc(N2CCOCC2)nn1)n1cccc1`, in the data set on Rattus norvegicus, the ED30 is 16.5 mg/kg.

Consider `CCc1ccc(CC)n1Nc1ccc(N2CCOCC2)nn1`, for which, in the data set on Rattus norvegicus, the ED30 is 15.4 mg/kg. In data set [1], this molecule registered a log distribution coefficient (logD) of 2.71.

On to `Cc1ccc(C)n1Nc1ccc(N2CCN(C)CC2)nn1`, for which the ED30 with Rattus norvegicus is roughly 43 mg/kg.

Consider `COCCN(C)c1ccc(Nn2c(C)ccc2C)nn1`, for which the ED30 in the data set with Rattus norvegicus was 7 mg/kg. The logD in data set [1] is 2.16.

With `CCN(CC)c1ccc(Nn2c(C)ccc2C)nn1`, the ED30 in the data set with Rattus norvegicus was 3.9 mg/kg.

Turning to `Cc1ccc(C)n1Nc1ccc(N(CC(C)O)CC(C)O)nn1` (stereo not drawn), the ED30 with Rattus norvegicus was roughly 54 mg/kg.

`CC(=O)N(c1ccc(N2CCOCC2)nn1)n1c(C)ccc1C`: in the data set on Rattus norvegicus, the ED30 was 11.8 mg/kg. The same molecule registered a logD in data set [1] of 1.64.

On to `Cc1ccc(C)n1Nc1ccc(N(C)C)nn1`, for which, in the data set with Rattus norvegicus, the ED30 was roughly 22 mg/kg.

For `Cc1ccc(C)n1Nc1nnc(N2CCOCC2)c2ccccc12`, the ED30 with Rattus norvegicus was roughly 91 mg/kg.

On to `Cc1ccc(C)n1Nc1ccc(N2C(C)COCC2C)nn1` (stereo not drawn), for which, in the data set on Rattus norvegicus, the ED30 was 18.5 mg/kg.

As for `Cc1ccc(C)n1Nc1ccc(N2CCSCC2)nn1`, in the data set on Rattus norvegicus, the ED30 was roughly 25 mg/kg.

For `Cc1ccc(C)n1Nc1ccc(N2CCCCC2)nn1`, the ED30 with Rattus norvegicus is 10 mg/kg.

As for `Cc1ccc(C)n1Nc1ccc(N2CCNCC2)nn1`, in the data set on Rattus norvegicus, the ED30 is 30 mg/kg.

`Cc1ccc(C)n1Nc1nnc(N2CCC(O)CC2)c2ccccc12`: in the data set with Rattus norvegicus, the ED30 is roughly 33 mg/kg.

For `COCCN(CCOC)c1ccc(Nn2c(C)ccc2C)nn1`, the ED30 in the data set with Rattus norvegicus is 2.7 mg/kg.

For `Cc1cc(N2CCOCC2)nnc1Nn1c(C)ccc1C`, the ED30 with Rattus norvegicus was roughly 26 mg/kg.

As to `c1ccn(Nc2ccc(N3CCOCC3)nn2)c1`, the ED30 with Rattus norvegicus was greater than 100 mg/kg.

`C=CCN(CC=C)c1ccc(Nn2c(C)ccc2C)nn1`: in the data set on Rattus norvegicus, the ED30 is 11.4 mg/kg.

Regarding `Cc1ccc(C)n1N(C)c1ccc(N2CCOCC2)nn1`, the ED30 in the data set on Rattus norvegicus was 15.8 mg/kg. Also, the log distribution coefficient (logD) in [1] came out at 2.21.

With `Cc1ccc(C)n1Nc1ccc(N(C)CC(C)O)nn1` (stereo not drawn), in the data set on Rattus norvegicus, the ED30 was 7.7 mg/kg.

As to `Cc1c(Nn2c(C)ccc2C)nnc(N2CCOCC2)c1C`, the ED30 in the data set on Rattus norvegicus is 35 mg/kg.

As for `NNc1nncc2ccccc12` [HYDRALAZINE], the Pressure was 188 mmHg in the data set on Canis familiaris [2]; 190 mmHg in the data set on Canis familiaris [3]; 188 mmHg in the data set on Canis familiaris [4]; 135 mmHg with Canis familiaris [5]; 138 mmHg in the data set with Canis familiaris [6]; 148 mmHg with Canis familiaris [7]. For the same molecule, in the data set with Canis familiaris [13], the Pressure was found to be 188 mmHg. The Heart rate in the data set on Canis familiaris [8] is recorded as 78 beats min-1; in the data set on Canis familiaris [9], 125 beats min-1; with Canis familiaris [10] it was 118 beats min-1; in the data set with Canis familiaris [11] it was 115 beats min-1; in the data set on Canis familiaris [12], 128 beats min-1.

For the molecule `Cc1ccc(C)n1Nc1ccc(N2CCOCC2)nn1.Cl` [MOPIDRALAZINE HYDROCHLORIDE], the Pressure in the data set on Canis familiaris [2] turned out to be 190 mmHg; with Canis familiaris [3], 165 mmHg; with Canis familiaris [4], 187 mmHg; in the data set on Canis familiaris [5], 168 mmHg; with Canis familiaris [6], 150 mmHg; in the data set on Canis familiaris [7], 140 mmHg. This molecule also yielded a Pressure in the data set with Canis familiaris [13] of 147 mmHg. Further, the Heart rate with Canis familiaris [14] is 100 beats min-1; with Canis familiaris [8], 80 beats min-1; in the data set with Canis familiaris [9], 107 beats min-1; in the data set on Canis familiaris [10] it was 105 beats min-1; in the data set with Canis familiaris [11] it was 105 beats min-1; in the data set with Canis familiaris [12], 92 beats min-1. In the data set with Canis familiaris [15], the Heart rate came to 110 beats min-1. In addition, the ED30 with Rattus norvegicus was 3.9 mg/kg.
